The results in this text go back to ChEMBL document CHEMBL2424551, “Synthesis, in vitro evaluation and molecular modelling of naphthalimide analogue as anticancer agents” (2013).

The source made the active and inactive calls. No cut-off for these calls is given here.

This test has as its system DNA. Kind of test: Binding affinity to calf thymus DNA assessed as DNA intercalation at 50 uM by fluorescence spectrophotometry. Conditions: Bos taurus. Type of test: nucleic-acid assay. The essentials:
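Fluorescence titration: increasing ct-DNA added to compound in phosphate buffer (pH 7.0); decrease in emission band at 500 nm monitored; binding constant derived from titration data by Benesi–Hildebrand method.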

On to `CN(C)CCN1C(=O)c2cccc3cc(N)cc(c23)C1=O`, for which the outcome was Active.
